Experiments:
HT-29 = experiment: Cytotoxicity against human HT-29 cells after 24 hrs by MTT assay; assay type: cell-based; settings: HT-29, 24 h
Procedure, shortened: (§1)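 MTT viability assay in hERG-transfected HEK293 cells and in HT-29 cells exposed to probe. Half-maximal inhibitory concentration was derived for each cell line and reported as mean ± deviation.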

HEK293 = experiment: Cytotoxicity against human ERG transfected HEK293 cells after 24 hrs by MTT assay; assay type: cell-based; settings: HEK293, 24 h; procedure, shortened: as §1
[1] = target: T1, Voltage-gated inwardly rectifying potassium channel KCNH2 (Homo sapiens, UniProt Q12809); experiment: Binding affinity to ERG channel in human HT-29 cells assessed as fluorescence signal at 0.5 uM incubated for 10 mins by fluorescence microscopic imaging analysis; assay type: cell-based; settings: ht-29, 10 min
T1 sequence (Q12809 whole entry): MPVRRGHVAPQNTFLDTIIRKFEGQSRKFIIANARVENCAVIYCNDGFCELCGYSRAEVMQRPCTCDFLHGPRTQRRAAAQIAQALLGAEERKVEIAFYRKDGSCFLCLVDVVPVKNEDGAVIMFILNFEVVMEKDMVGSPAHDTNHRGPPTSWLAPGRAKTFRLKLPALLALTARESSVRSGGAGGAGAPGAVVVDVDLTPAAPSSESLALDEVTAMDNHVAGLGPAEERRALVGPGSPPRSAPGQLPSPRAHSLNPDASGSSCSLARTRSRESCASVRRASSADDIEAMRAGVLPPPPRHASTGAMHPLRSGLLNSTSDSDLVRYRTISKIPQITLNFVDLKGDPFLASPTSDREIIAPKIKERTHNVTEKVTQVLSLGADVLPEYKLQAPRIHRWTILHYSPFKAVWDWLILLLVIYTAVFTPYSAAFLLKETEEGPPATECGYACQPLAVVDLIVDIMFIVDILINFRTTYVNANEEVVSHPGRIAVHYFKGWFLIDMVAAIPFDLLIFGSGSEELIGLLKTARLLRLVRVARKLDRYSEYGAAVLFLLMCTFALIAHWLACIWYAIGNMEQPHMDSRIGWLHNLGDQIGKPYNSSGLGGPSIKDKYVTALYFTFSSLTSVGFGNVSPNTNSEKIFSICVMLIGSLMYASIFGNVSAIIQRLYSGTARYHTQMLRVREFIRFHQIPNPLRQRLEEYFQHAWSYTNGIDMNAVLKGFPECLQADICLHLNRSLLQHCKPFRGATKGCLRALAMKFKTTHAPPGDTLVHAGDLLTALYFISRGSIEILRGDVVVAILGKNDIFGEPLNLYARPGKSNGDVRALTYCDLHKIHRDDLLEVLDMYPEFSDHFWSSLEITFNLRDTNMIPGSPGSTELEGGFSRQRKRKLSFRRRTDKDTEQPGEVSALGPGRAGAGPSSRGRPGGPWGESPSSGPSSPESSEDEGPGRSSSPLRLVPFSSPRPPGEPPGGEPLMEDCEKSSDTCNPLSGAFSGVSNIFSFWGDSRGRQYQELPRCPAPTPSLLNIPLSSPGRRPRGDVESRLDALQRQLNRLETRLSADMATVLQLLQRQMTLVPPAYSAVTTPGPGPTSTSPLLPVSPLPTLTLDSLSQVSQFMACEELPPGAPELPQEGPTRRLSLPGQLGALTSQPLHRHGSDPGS
Procedure, shortened: (§2)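 Live-cell fluorescence microscopy of hERG-transfected HEK293 cells or HT-29 colorectal cancer cells incubated with probe at 0.5 μM. Images were taken in bright field and in the GFP channel. Probe photophysics were characterised at 10 μM in PBS, pH 7.4.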

[2] = target: T1, Voltage-gated inwardly rectifying potassium channel KCNH2; experiment: Binding affinity to human ERG channel expressed in HEK293 cells assessed as fluorescence signal at 0.5 uM incubated for 10 mins by fluorescence microscopic imaging analysis in presence of astemizole; assay type: cell-based; settings: hek293, 10 min
Procedure, shortened: (§3)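 Competition imaging in hERG-transfected HEK293 or HT-29 cells. Cells were co-incubated with 100 μM astemizole and 0.5 μM probe, then imaged by fluorescence microscopy in bright field and the GFP channel. Cell autofluorescence, with and without astemizole, was checked separately.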

[3] = target: T1, Voltage-gated inwardly rectifying potassium channel KCNH2; experiment: Displacement of [3H] dofetilide from human ERG channel expressed in HEK293 cell membranes incubated for 2 hrs by scintillation counting analysis
[4] = target: T1, Voltage-gated inwardly rectifying potassium channel KCNH2; experiment: Binding affinity to ERG channel in human HT-29 cells assessed as fluorescence signal at 0.5 uM incubated for 10 mins by fluorescence microscopic imaging analysis in presence of astemizole; assay type: cell-based; settings: ht-29, 10 min; procedure, shortened: as §3
[5] = target: T1, Voltage-gated inwardly rectifying potassium channel KCNH2; experiment: Binding affinity to human ERG channel expressed in HEK293 cells assessed as fluorescence signal at 0.5 uM incubated for 10 mins by fluorescence microscopic imaging analysis; assay type: cell-based; settings: hek293, 10 min; procedure, shortened: as §2

Structure (SMILES)	IC50 (HT-29)	IC50 (HEK293)	Activity [1]	Activity [2]	IC50 [3]	Ki [3]	Activity [4]	Activity [5]
CCN(CC)c1ccc2cc(C(=O)NCCCCN3CCC(Nc4nc5ccccc5n4Cc4ccc(F)cc4)CC3)c(=O)oc2c1	9.9 µM	4.7 µM	–	–	–	–	–	–
O=[N+]([O-])c1ccc(NCCCCN2CCC(Nc3nc4ccccc4n3Cc3ccc(F)cc3)CC2)c2nonc12	36.1 µM	12.5 µM	Active	Not Active	25 nM	12 nM	Not Active	Active
CC(=O)Nc1ccc2c3c(cccc13)C(=O)N(CCCCN1CCC(Nc3nc4ccccc4n3Cc3ccc(F)cc3)CC1)C2=O	18.6 µM	7.2 µM	–	–	–	–	–	–
COc1ccc(CCN2CCC(Nc3nc4ccccc4n3Cc3ccc(F)cc3)CC2)cc1 [ASTEMIZOLE]	15.4 µM	5.1 µM	–	–	–	–	–	–

Source: ChEMBL document CHEMBL3804778, “Astemizole Derivatives as Fluorescent Probes for hERG Potassium Channel Imaging” (ACS Med Chem Lett, 2016)
